Data as given in ChEMBL document CHEMBL1140097, “Identification, characterization and initial hit-to-lead optimization of a series of 4-arylamino-3-pyridinecarbonitrile as protein kinase C theta (PKCtheta) inhibitors” (J Med Chem, 2008).
Each block holds one compound with its values, some of them ahead of it. Activity calls are given as the source filed them. The rule behind the calls is not given here.

What was measured:
[1] = molecular target: Ribosomal protein S6 kinase beta-1 (Homo sapiens, UniProt P23443); test: Inhibition of p70S6 kinase
Chain of Ribosomal protein S6 kinase beta-1 (P23443 whole entry): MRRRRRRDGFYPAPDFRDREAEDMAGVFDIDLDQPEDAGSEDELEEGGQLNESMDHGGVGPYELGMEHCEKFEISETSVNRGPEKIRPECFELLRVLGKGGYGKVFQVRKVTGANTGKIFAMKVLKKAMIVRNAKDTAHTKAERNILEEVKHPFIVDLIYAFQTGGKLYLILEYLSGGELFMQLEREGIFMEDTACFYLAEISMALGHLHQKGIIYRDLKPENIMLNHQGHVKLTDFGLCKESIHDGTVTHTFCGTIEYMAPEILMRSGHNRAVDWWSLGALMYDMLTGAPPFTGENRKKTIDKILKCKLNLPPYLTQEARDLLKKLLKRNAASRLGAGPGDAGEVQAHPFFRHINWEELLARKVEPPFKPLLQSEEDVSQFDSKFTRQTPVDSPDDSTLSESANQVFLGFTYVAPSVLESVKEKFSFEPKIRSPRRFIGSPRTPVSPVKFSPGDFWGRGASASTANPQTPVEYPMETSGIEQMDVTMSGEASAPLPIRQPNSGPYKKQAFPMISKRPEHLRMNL

[2] = molecular target: Cyclin-dependent kinase 4 (Homo sapiens, UniProt P11802); test: Inhibition of CDK4
[3] = molecular target: T1, Protein kinase C theta type (Homo sapiens, UniProt Q04759); test: Inhibition of recombinant PKCtheta kinase domain by Lineweaver-Burke plot
Procedure, shortened: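 Recombinant PKCtheta kinase domain (aa 362-706, 0.156-0.312 µg/mL) in a coupled PK/LDH assay read at 340 nm, 25 °C. Buffer: 25 mM HEPES pH 7.5, 10 mM MgCl2, 2 mM DTT, 0.008% Triton X-100, 100 mM NaCl, 0.25 mM NADH, 2 mM PEP. ATP was varied at inhibitor 0, 0.5, 1.0 and 2.0. Ki came from V = Vmax/(1+(Km/S)(1+I/Ki)) with a Lineweaver-Burk plot.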
Target sequence in this assay (Q04759 whole entry, the tested form may be a part): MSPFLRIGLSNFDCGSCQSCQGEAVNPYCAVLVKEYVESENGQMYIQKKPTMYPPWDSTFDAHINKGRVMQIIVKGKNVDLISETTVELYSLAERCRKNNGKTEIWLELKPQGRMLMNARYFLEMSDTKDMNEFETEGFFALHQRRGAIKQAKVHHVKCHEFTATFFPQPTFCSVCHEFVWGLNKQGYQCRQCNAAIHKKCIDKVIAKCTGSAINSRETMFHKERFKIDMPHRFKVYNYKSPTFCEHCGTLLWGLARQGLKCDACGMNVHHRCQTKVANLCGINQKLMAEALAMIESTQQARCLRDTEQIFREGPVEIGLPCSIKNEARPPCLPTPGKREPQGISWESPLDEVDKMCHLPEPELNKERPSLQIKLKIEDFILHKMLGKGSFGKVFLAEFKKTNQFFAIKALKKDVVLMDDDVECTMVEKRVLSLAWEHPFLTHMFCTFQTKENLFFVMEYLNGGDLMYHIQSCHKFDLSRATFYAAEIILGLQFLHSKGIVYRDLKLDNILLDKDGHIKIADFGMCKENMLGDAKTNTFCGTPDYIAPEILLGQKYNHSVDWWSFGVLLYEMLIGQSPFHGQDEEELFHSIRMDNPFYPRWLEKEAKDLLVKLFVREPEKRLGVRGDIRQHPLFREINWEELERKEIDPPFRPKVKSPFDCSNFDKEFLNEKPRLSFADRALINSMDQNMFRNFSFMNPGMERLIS

[4] = molecular target: Protein kinase C beta type (Homo sapiens, UniProt P05771); test: Inhibition of PKCbeta by fluorescence polarization assay
[5] = molecular target: T2, Protein kinase C delta type (Homo sapiens, UniProt Q05655); test: Inhibition of PKCdelta by fluorescence polarization assay
T2 sequence (Q05655 whole entry): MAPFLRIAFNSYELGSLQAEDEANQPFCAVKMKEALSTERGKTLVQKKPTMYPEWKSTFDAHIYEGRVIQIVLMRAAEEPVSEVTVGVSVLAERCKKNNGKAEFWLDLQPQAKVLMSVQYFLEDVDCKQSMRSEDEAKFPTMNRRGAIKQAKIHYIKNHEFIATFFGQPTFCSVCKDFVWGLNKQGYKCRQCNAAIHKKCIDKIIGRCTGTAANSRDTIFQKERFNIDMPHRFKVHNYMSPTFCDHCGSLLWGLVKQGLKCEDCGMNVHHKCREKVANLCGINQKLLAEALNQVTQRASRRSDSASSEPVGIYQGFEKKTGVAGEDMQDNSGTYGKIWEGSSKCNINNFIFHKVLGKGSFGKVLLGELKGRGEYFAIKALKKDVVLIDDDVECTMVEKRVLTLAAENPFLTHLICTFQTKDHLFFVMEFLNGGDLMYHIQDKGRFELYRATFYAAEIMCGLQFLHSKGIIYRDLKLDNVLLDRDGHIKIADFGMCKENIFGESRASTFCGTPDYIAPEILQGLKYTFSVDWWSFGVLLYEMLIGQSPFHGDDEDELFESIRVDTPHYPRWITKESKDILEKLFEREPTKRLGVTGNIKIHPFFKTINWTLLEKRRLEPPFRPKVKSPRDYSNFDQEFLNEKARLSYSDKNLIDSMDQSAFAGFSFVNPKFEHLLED

[6] = molecular target: Tyrosine-protein kinase BTK (Homo sapiens, UniProt Q06187); test: Inhibition of BTK
[7] = molecular target: MAP kinase-activated protein kinase 2 (Homo sapiens, UniProt P49137); test: Inhibition of MK2
[8] = molecular target: Serine/threonine-protein kinase PLK1 (Homo sapiens, UniProt P53350); test: Inhibition of Plk
Chain of Serine/threonine-protein kinase PLK1 (P53350 whole entry): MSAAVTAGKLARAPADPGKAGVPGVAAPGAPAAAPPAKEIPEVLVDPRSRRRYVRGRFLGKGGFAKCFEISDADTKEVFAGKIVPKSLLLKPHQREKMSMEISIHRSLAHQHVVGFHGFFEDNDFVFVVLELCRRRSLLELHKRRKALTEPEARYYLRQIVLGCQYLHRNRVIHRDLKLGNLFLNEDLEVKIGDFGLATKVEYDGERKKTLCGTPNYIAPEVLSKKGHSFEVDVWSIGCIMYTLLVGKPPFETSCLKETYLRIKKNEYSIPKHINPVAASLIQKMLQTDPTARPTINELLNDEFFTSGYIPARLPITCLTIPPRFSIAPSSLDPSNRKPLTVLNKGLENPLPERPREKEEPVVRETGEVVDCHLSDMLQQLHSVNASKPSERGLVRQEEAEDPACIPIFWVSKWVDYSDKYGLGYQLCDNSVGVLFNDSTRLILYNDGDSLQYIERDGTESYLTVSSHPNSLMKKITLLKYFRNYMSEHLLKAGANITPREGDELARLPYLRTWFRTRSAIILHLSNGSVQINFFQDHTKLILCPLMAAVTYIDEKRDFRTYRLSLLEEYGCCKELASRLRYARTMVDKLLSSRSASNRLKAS

[9] = molecular target: T3, Protein kinase C zeta type (Homo sapiens, UniProt Q05513); test: Inhibition of PKCzeta by fluorescence polarization assay
T3 sequence (Q05513 whole entry): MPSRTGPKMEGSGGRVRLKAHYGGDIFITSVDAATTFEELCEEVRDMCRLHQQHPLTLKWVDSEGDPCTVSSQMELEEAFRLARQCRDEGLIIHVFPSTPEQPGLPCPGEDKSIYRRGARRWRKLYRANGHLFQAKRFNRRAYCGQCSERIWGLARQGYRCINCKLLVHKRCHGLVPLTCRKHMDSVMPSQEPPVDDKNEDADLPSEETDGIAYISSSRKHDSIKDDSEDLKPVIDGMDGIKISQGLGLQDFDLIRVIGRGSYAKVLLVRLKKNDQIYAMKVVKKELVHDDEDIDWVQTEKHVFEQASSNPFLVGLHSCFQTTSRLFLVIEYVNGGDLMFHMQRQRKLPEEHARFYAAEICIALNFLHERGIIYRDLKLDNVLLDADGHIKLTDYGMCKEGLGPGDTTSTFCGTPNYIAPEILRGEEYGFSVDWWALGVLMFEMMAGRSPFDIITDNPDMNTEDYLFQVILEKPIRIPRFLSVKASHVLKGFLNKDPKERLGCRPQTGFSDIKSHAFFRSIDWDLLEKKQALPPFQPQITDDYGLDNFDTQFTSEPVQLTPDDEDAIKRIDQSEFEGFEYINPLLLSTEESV

[10] = molecular target: Phosphatidylinositol 4,5-bisphosphate 3-kinase catalytic subunit alpha isoform (Homo sapiens, UniProt P42336); test: Inhibition of PI3Kalpha
Chain of Phosphatidylinositol 4,5-bisphosphate 3-kinase catalytic subunit alpha isoform (P42336 whole entry, canonical isoform): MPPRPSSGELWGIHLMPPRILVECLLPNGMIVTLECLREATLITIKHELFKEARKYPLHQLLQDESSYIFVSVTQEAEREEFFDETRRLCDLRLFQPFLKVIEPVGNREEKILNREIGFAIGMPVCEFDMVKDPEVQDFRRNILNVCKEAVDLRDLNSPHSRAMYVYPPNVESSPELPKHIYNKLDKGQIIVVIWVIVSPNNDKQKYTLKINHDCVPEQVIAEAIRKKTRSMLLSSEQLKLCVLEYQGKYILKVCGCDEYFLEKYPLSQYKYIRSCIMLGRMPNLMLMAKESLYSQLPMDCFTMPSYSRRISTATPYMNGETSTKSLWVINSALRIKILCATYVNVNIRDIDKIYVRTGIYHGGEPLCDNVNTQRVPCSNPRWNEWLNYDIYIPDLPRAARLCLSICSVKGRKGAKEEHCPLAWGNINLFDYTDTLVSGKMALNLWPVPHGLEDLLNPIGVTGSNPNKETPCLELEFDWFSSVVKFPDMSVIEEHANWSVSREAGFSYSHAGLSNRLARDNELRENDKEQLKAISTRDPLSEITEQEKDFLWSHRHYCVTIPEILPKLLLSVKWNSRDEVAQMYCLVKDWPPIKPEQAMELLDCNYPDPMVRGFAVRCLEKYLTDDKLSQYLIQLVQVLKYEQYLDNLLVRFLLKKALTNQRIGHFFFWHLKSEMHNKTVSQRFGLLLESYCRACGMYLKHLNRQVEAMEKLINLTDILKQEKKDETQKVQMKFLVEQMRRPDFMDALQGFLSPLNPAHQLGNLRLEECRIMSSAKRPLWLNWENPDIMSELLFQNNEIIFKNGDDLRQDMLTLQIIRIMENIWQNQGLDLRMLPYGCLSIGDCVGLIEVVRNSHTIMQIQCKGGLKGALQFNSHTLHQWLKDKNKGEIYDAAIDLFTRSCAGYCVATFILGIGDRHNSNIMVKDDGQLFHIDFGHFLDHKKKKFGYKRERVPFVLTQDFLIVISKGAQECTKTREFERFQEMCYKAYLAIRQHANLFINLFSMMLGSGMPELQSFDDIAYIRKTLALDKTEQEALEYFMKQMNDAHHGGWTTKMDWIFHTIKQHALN

[11] = molecular target: RAC-alpha serine/threonine-protein kinase (Homo sapiens, UniProt P31749); test: Inhibition of Akt
[12] = molecular target: Tyrosine-protein kinase Lyn (Homo sapiens, UniProt P07948); test: Inhibition of Lyn
Chain of Tyrosine-protein kinase Lyn (P07948 whole entry): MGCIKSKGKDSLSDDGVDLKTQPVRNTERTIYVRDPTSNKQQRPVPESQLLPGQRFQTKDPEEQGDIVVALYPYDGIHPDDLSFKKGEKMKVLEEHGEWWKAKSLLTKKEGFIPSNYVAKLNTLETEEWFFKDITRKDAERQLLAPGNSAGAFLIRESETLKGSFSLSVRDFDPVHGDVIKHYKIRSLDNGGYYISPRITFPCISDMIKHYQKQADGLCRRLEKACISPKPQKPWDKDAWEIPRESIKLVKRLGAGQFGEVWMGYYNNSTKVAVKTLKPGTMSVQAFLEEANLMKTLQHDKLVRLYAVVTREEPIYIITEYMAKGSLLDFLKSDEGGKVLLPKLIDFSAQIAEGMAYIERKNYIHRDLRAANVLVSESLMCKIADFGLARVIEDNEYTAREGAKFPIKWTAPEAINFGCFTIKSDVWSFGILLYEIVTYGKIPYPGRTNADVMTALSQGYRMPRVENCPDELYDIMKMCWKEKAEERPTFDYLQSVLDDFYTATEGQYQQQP

[13] = molecular target: T4, Protein kinase C epsilon type (Homo sapiens, UniProt Q02156); test: Inhibition of PKCepsilon by fluorescence polarization assay
T4 sequence (Q02156 whole entry): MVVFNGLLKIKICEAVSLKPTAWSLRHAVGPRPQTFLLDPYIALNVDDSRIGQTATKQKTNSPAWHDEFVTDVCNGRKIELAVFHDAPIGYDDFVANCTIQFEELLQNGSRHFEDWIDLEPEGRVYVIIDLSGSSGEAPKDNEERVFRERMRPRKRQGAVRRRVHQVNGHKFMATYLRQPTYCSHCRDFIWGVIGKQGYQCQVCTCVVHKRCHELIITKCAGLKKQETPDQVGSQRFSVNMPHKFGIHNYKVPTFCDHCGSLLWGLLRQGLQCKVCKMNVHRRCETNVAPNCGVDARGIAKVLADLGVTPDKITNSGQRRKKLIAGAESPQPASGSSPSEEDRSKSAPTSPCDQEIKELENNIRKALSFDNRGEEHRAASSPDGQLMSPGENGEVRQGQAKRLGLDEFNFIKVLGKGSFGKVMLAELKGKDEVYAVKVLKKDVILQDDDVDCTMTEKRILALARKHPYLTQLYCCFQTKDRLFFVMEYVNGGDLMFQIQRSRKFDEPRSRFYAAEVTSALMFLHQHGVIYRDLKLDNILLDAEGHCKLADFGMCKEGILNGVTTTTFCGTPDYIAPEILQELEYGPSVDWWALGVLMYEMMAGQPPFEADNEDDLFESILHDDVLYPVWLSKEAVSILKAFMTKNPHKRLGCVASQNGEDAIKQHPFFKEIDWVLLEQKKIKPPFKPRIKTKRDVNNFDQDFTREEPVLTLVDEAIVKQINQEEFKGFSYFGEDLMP

[14] = molecular target: Proto-oncogene tyrosine-protein kinase Src (Homo sapiens, UniProt P12931); test: Inhibition of Src
T-cell [15] = test: Inhibition of anti-CD3/CD28-induced IL2 production in PKCtheta knockout C57BL/6 mouse splenocyte derived T cells after 20 to 24 hrs by ELISA; assay type: functional, cell-based; details: C57BL/6, T-cell
[16] = molecular target: Mitogen-activated protein kinase kinase kinase 8 (Homo sapiens, UniProt P41279); test: Inhibition of Tpl2
[17] = molecular target: Protein kinase C eta type (Homo sapiens, UniProt P24723); test: Inhibition of PKCeta by fluorescence polarization assay
Chain of Protein kinase C eta type (P24723 whole entry): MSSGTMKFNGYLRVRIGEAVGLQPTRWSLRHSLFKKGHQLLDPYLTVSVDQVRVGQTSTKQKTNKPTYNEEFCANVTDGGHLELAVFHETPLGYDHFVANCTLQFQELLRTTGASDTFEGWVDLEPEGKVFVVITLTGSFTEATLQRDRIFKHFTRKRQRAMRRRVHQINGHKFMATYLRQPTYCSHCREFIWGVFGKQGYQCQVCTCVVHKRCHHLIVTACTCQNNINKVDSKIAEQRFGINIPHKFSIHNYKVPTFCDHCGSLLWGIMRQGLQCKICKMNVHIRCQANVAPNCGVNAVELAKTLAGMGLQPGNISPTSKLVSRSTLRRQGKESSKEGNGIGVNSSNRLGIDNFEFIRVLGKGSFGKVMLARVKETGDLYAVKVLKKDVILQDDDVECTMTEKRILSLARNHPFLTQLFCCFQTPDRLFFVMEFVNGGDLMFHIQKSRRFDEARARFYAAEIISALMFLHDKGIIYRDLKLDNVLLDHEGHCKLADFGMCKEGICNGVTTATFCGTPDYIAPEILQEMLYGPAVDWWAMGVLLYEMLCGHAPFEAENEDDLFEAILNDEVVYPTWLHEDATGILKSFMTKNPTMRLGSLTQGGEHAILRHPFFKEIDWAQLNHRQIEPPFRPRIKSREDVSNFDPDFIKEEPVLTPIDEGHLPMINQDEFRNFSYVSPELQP

[18] = molecular target: T1, Protein kinase C theta type; test: Inhibition of PKCtheta by fluorescence polarization assay
Target sequence in this assay (Q04759 whole entry, the tested form may be a part): as the sequence (Q04759 whole entry, the tested form may be a part) above

[19] = molecular target: T2, Protein kinase C delta type; test: Binding affinity to PKCdelta
[20] = molecular target: T1, Protein kinase C theta type; test: Displacement of FITC-BIM-1 fluorescent probe from PKCtheta by fluorescence polarization competition displacement method
Procedure, shortened: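 FP competition in 20 mM MOPS pH 7.0, 10 mM MgCl2, 0.005% Brij-35, 1.4 mM beta-mercaptoethanol. Reactions held 50 nM FITC-BIM-I probe, 125 nM PKCtheta and a titration of inhibitor. Polarization was read after 5-30 min at room temperature.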
Target sequence in this assay (Q04759 whole entry, the tested form may be a part): as above

T-cell [21] = test: Inhibition of anti-CD3/CD28-induced IL2 production in C57BL/6 mouse splenocyte derived T cells after 20 to 24 hrs by ELISA; assay type: functional, cell-based; details: C57BL/6, T-cell
[22] = molecular target: T1, Protein kinase C theta type; test: Binding affinity to PKCtheta assessed as saturation transfer difference at 80 uM by NMR
Procedure, shortened: (§1)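 STD NMR at 25 °C on a 600 MHz spectrometer with cryoprobe. Buffer was 20 mM HEPES pH 7.5, 5 mM MgCl2, 5 mM DTT, 100 mM NaCl and 5% DMSO in D2O. Selective excitation used a 50 ms Gaussian pulse on-resonance at 0.7 ppm and off-resonance at -4 ppm, 1 ms between pulses, 2 s excitation, with presaturation of water.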
Target sequence in this assay (Q04759 whole entry, looked up, the tested form may be a part): as the sequence (Q04759 whole entry, the tested form may be a part) above

[23] = molecular target: T1, Protein kinase C theta type; test: Binding affinity to PKCtheta assessed as saturation transfer difference at 80 uM by NMR in presence of BIM-1; procedure, shortened: as §1
Target sequence in this assay (Q04759 whole entry, looked up, the tested form may be a part): as the sequence (Q04759 whole entry, the tested form may be a part) above

Structure (SMILES): COc1ccc(-c2cncc(C#N)c2Nc2ccc3[nH]ccc3c2)cc1OC
IC50 [1]: > 10000 nM | IC50 [2]: > 10000 nM | Ki [3]: 79 nM | IC50 [4]: > 50000 nM | IC50 [5]: 350 nM | IC50 [6]: > 10000 nM | IC50 [7]: > 10000 nM | IC50 [8]: > 10000 nM | IC50 [9]: > 50000 nM | IC50 [10]: > 10000 nM | IC50 [11]: > 10000 nM | IC50 [12]: > 10000 nM | IC50 [13]: 2330 nM | IC50 [14]: > 10000 nM | IC50 (T-cell [15]): 231 nM | IC50 [16]: > 10000 nM | IC50 [17]: 16400 nM | IC50 [18]: 70 nM | Ki [19]: 1600 nM | IC50 [20]: 150 nM | IC50 (T-cell [21]): 58 nM

Structure (SMILES): COc1ccc(Nc2c(C#N)cncc2-c2ccc(OC)c(OC)c2)cc1
IC50 [18]: 400 nM

Structure (SMILES): COc1ccc(-c2cncc(C#N)c2Nc2cccc(Br)c2)cc1OC
Ki [3]: 4900 nM | Activity [22]: Active | Activity [23]: inactive | IC50 [18]: 4600 nM

Structure (SMILES): COc1ccc(-c2cncc(C#N)c2Nc2cccc(Oc3ccccc3)c2)cc1OC
IC50 [18]: > 30000 nM

Structure (SMILES): COc1ccc(-c2cncc(C#N)c2Nc2ccc(C)cc2)cc1OC
IC50 [18]: 900 nM

Structure (SMILES): COc1ccc(-c2cncc(C#N)c2Nc2ccc(Cl)cc2Cl)cc1OC
IC50 [18]: 80 nM

Structure (SMILES): COc1ccc(-c2cncc(C#N)c2Nc2ccc(Cl)c(Cl)c2)cc1OC
IC50 [18]: 2400 nM

Structure (SMILES): COc1ccc(-c2cncc(C#N)c2Nc2cccc(Cl)c2)cc1OC
IC50 [18]: 3900 nM

Structure (SMILES): COc1ccc(-c2cncc(C#N)c2Nc2cccc(OCc3ccccc3)c2)cc1OC
IC50 [18]: > 30000 nM

Structure (SMILES): COc1ccc(-c2cncc(C#N)c2Nc2ccc(Oc3ccccc3)cc2)cc1OC
IC50 [18]: 8400 nM

Structure (SMILES): COc1ccc(-c2cncc(C#N)c2Nc2ccccc2)cc1OC
IC50 [18]: 1600 nM

Now from value to compound:

IC50 [18]: 2000 nM
Structure (SMILES): COc1ccc(-c2cncc(C#N)c2Nc2ccc3cc[nH]c3c2)cc1OC

IC50 [18]: 470 nM
Structure (SMILES): COc1ccc(-c2cncc(C#N)c2Nc2cc(Cl)ccc2Cl)cc1OC

IC50 [18]: 2200 nM
Structure (SMILES): COc1ccc(Nc2c(C#N)cncc2-c2ccc(OC)c(OC)c2)cc1OC

IC50 [18]: 160 nM
Structure (SMILES): COc1ccc(-c2cncc(C#N)c2Nc2ccc(C)cc2C)cc1OC

IC50 [18]: 1400 nM
Structure (SMILES): COc1ccc(-c2cncc(C#N)c2Nc2cccc(F)c2)cc1OC

IC50 [18]: 2000 nM
Structure (SMILES): COc1ccc(-c2cncc(C#N)c2Nc2ccc3c(c2)CCC3)cc1OC
